This is a sample that favours compounds with a hit; in the whole collection about 2.3% have one here.
TRPC6 act: activates the mouse TRPC6 cation channel; B-score at 10 µM; HEK293-TRPC6 membrane potential dye fluorescence; active compounds read high; AID 2550; hit rate 0.13% among 310,000; Q61143;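 active = B-score of the integrated fluorescence ratio above library mean plus 3 SD, and starting fluorescence ratio within library mean plus 5 SD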;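 note: higher score means more depolarization so channel activation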
TRPC4 PAM: TRPC4 (mouse) allosteric potentiation | HEK293 TRPC4beta/mu-opioid, DAMGO EC20, Fluo-4 Ca2+ flux; active compounds read high | B-score at 10 µM | Q9QUQ5 | hit rate 0.42% among 310,000;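 active = B-score of calcium response area above 5 SD of library B-scores, with initial fluorescence ratio within 5 SD of library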
Target sequence (Q9QUQ5 whole entry, looked up): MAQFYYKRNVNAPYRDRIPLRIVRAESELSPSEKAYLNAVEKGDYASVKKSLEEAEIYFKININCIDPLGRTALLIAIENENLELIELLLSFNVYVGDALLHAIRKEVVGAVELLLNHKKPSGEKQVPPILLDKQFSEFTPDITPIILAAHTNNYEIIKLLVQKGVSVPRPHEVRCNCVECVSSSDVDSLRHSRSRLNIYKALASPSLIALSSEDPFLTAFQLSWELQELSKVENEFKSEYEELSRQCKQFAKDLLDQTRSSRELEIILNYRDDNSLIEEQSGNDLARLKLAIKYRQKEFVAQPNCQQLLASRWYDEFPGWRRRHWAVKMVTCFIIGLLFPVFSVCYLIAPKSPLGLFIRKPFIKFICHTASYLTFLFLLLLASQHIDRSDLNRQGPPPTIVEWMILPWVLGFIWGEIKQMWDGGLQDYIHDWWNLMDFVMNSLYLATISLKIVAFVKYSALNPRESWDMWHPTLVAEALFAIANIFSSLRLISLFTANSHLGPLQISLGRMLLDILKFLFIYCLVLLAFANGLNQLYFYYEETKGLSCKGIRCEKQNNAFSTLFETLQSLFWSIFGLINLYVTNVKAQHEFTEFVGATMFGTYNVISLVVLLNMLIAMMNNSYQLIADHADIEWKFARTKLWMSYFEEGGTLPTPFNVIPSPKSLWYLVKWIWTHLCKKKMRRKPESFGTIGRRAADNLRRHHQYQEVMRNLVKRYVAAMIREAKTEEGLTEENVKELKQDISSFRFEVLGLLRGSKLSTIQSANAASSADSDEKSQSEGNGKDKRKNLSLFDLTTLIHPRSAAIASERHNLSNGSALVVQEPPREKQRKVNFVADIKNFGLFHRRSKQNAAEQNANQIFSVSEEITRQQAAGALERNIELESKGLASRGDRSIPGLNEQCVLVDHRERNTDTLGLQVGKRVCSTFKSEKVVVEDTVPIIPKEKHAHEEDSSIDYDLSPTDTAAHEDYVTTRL
TRPC4 inh: inhibitors of mouse TRPC4 channel; HEK293 TRPC4beta/mu-opioid, DAMGO-evoked Fluo4 calcium flux; active compounds read low; hit rate 0.39% among 300,000; Q9QUQ5; B-score at 10 µM; AID 2247;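 active = B-score over 3 SD under the library average, no early fluorescence shift, positive overall ratio signal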
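Assay system: HEK293 cells with stable TRPC4beta plus mu-opioid receptor expression; Probe or stimulus: DAMGO in two steps, submaximal then maximal; Dosing: single-point compound dosing; Measured by: Fluo4 calcium-dye fluorescence, kinetic read; Read-out basis: B score from integrated Fluo4 fluorescence ratio.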
TRPC4 agonist: activators of mouse TRPC4 channel; Q9QUQ5; HEK293 TRPC4beta/mu-opioid, Fluo4 calcium fluorescence; active compounds read high; B-score at 10 µM; hit rate 0.49% among 310,000;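 active = B-score above 5 SD of library B-scores, and initial fluorescence ratio not above library mean plus 5 SD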;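 note: positive B-score marks a calcium rise read as TRPC4 activation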
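Material: HEK293 stable line with TRPC4beta plus mu-opioid receptor; technique: Fluo4 calcium-sensitive dye fluorescence, kinetic, 1 Hz baseline; timing: Fluo4 dye loading 45 min at room temperature, 110 s recording; controls: assay buffer as low control, maximal DAMGO as high control; read-out: integrated baseline-normalised fluorescence ratio, converted to per-well B score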
TRPC6 inhibitor: inhibitors of mouse TRPC6 channel; Q61143; HEK293-TRPC6, membrane potential dye, ACh-evoked depolarization; active compounds read low; B-score at 10 µM; hit rate 1.1% among 310,000;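 active = B-score under library mean minus 3 SD, initial fluorescence not abnormally high, positive integrated signal ratio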;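 note: B-score derived from integrated fluorescence ratio over the kinetic read; more negative B-score means stronger inhibition of depolarization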
TRPC4 spec 2: second selectivity test of TRPC6 inhibitors: effect on mouse TRPC4; shares compounds with TRPC6 inhibitor; HEK293 TRPC4/MOR, membrane potential dye fluorescence; channel activated by saturating DAMGO dose; inhibition, % at 10 µM; hit rate 42% among 920; AID 2776;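 active = compounds whose fluorescence signal differed from control wells by over 3 SD, either direction, in both duplicate plates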
TRPC4 spec: tests whether TRPC6 inhibitors also affect mouse TRPC4 | shares compounds with TRPC6 inhibitor | HEK293 TRPC4/mu-opioid, membrane potential fluorescence | activity change, negative = inhibition, % at 10 µM | hit rate 61% among 920;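 active = rise or fall in signal beyond 3 SD of buffer-only wells in both replicate plates, either sign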;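 note: integrated kinetic ratio of fluorescence range over baseline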
HEK293 MPD ctr 2-1: second check of TRPC6 inhibitor effects in parental HEK293 cells; hit rate 31% among 920; parental HEK293 membrane potential dye fluorescence; maximal acetylcholine challenge after compound addition; signal change vs control, % at 10 µM; shares compounds with TRPC6 inhibitor;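 active = membrane potential signal moving either way by over 3 SD of the maximum-effect control, in both duplicate plates, meaning non-specific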
HEK293 MPD ctr-1: counter-screen for TRPC6 inhibitors: effect in parental HEK293 cells; membrane potential signal change, % at 10 µM; parental HEK293 membrane potential dye fluorescence; AID 2780; hit rate 60% among 920; shares compounds with TRPC6 inhibitor;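 active = membrane potential signal shifting up or down by more than 3 SD of buffer-only wells, on both duplicate plates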
HEK293 MPD ctr-2: parental HEK293 nonspecific activity of TRPC6 modulators | shares compounds with TRPC6 inhibitor | membrane potential dye fluorescence | membrane potential signal change, % at 10 µM | hit rate 51% among 2,400 | AID 488924;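 active = membrane potential signal moves up or down beyond 5 SD from buffer-only wells, on both duplicate plates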
HEK293 MPD ctr 2-2: second counter-screen for TRPC6 modulators: effect in parental HEK293 cells; shares compounds with TRPC6 inhibitor; membrane potential dye fluorescence; after compound, maximal acetylcholine stimulation; inhibition, % at 10 µM; hit rate 14% among 2,400; AID 488926;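 active = membrane potential signal drops by more than 5 SD from the mean control signal, in both duplicate plates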
TRPC4 ctr mod: selectivity of TRPC6 modulators against mouse TRPC4; shares compounds with TRPC6 inhibitor; HEK293 TRPC4/mu-opioid, membrane potential fluorescence; percent change from control (negative = decrease, positive = increase), % at 10 µM; hit rate 69% among 2,400;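 active = membrane potential signal moved up or down beyond 5 SD of buffer control wells, in both duplicate plates, actives on both sides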
TRPC4/MOR inh 2: mouse TRPC4 off-target activity of TRPC6 modulators, second screen; shares compounds with TRPC6 inhibitor; HEK293 TRPC4/mu-opioid, membrane potential dye fluorescence; stimulated with maximal-effect DAMGO; inhibition, % at 10 µM; hit rate 55% among 2,400;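 active = drop in membrane potential signal beyond 5 SD of the control wells in both duplicate plates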;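 note: TRPC4 counter screen for TRPC6 hits run under conditions tuned for TRPC6 not TRPC4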
TRPC6 inh conf: mouse TRPC6 inhibitor confirmation; shares compounds with TRPC6 inhibitor; HEK293-TRPC6, membrane potential dye, ACh-evoked depolarization; inhibition, % at 10 µM; AID 488960; hit rate 43% among 3,300;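 active = fluorescence ratio falls more than 5 SD below the full-stimulation control mean, in both duplicate runs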;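 note: integrated fluorescence ratio of peak minus minimum over baseline after agonist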
TRPC6 act conf: mouse TRPC6 activator confirmation; shares compounds with TRPC6 inhibitor; AID 488961; HEK293-TRPC6 membrane potential dye fluorescence, FDSS; hit rate 11% among 2,800; activation, % at 10 µM;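 active = ratio signal rise beyond 5 SD above unstimulated control wells' mean, seen in both duplicate runs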
A number is an active result.

For CC[n+]1cccc(-c2nc3ccccc3s2)c1 the results were TRPC6 act inactive, TRPC4 PAM inactive, TRPC4 inh inactive, TRPC4 agonist inactive, TRPC6 inhibitor -5.46, HEK293 MPD ctr-2 -161.5%, HEK293 MPD ctr 2-2 inactive, TRPC4 ctr mod -26.0%, TRPC4/MOR inh 2 inactive, TRPC6 inh conf inactive and TRPC6 act conf inactive.
For C(=N\Nc1nc(Nc2ccccc2)nc(N2CCOCC2)n1)/c1c[nH]c2ccccc12 the results were TRPC6 act inactive, TRPC4 PAM 11, TRPC4 inh inactive, TRPC4 agonist inactive, TRPC6 inhibitor -6.08, HEK293 MPD ctr-2 inactive, HEK293 MPD ctr 2-2 inactive, TRPC4 ctr mod -20.0%, TRPC4/MOR inh 2 49.0%, TRPC6 inh conf 47.5% and TRPC6 act conf inactive.
Screening Cc1cc(C(F)(F)F)n2nc(-c3cccs3)cc2n1 returned TRPC6 act inactive, TRPC4 PAM inactive, TRPC4 inh inactive, TRPC4 agonist inactive and TRPC6 inhibitor inactive.
For COc1ccc2cc(C(=O)Nc3ccc(Cl)cc3)sc(=O)c2c1OC the results were TRPC6 act inactive, TRPC4 PAM inactive, TRPC4 inh inactive, TRPC4 agonist inactive and TRPC6 inhibitor inactive.
For CC(/C=C/c1cccc([N+](=O)[O-])c1)=N/NC(=O)c1cccnc1 the results were TRPC6 act inactive, TRPC4 PAM inactive, TRPC4 inh inactive, TRPC4 agonist inactive, TRPC6 inhibitor -5.86, HEK293 MPD ctr-2 inactive, HEK293 MPD ctr 2-2 inactive, TRPC4 ctr mod inactive, TRPC4/MOR inh 2 inactive, TRPC6 inh conf inactive and TRPC6 act conf inactive.
Cc1nn(-c2ccccc2)c(C)c1/C=N/Nc1nc2ccccc2[nH]1 was read as TRPC6 act inactive, TRPC4 PAM inactive, TRPC4 inh inactive, TRPC4 agonist inactive and TRPC6 inhibitor inactive.
Screening CCn1c(/N=C/c2c[nH]c3ccccc23)nc2ccccc21 returned TRPC6 act inactive, TRPC4 PAM inactive, TRPC4 inh inactive, TRPC4 agonist inactive, TRPC6 inhibitor -8.1, TRPC4 spec 2 75%, TRPC4 spec -9.7%, HEK293 MPD ctr 2-1 inactive, HEK293 MPD ctr-1 -165%, TRPC6 inh conf 53% and TRPC6 act conf inactive.
For Cc1cc(C)cc(NC(=O)c2ccc(N3C(=O)C4CCCCC4C3=O)cc2)c1 (stereo unspecified) the results were TRPC6 act inactive, TRPC4 PAM inactive, TRPC4 inh inactive, TRPC4 agonist inactive and TRPC6 inhibitor inactive.
For COc1ccccc1-n1c(-c2ccccc2)c[n+]2c1CCc1ccccc1-2 the results were TRPC6 act inactive, TRPC4 PAM inactive, TRPC4 inh inactive, TRPC4 agonist inactive, TRPC6 inhibitor -9.91, TRPC4 spec 2 inactive, TRPC4 spec 1.8%, HEK293 MPD ctr 2-1 inactive, HEK293 MPD ctr-1 inactive, HEK293 MPD ctr-2 92.5%, HEK293 MPD ctr 2-2 inactive, TRPC4 ctr mod 20.0%, TRPC4/MOR inh 2 40.5%, TRPC6 inh conf 77.4% and TRPC6 act conf inactive.
For COc1cc(C(=O)NNC(=S)NC(=O)c2ccccc2C)cc(OC)c1OC the results were TRPC6 act inactive, TRPC4 PAM inactive, TRPC4 inh inactive, TRPC4 agonist inactive and TRPC6 inhibitor inactive.
Screening O=C(O)C1Cc2c([nH]c3ccccc23)C(c2ccc3c(c2)OCO3)N1 (stereo unspecified) returned TRPC6 act inactive, TRPC4 PAM inactive, TRPC4 inh inactive, TRPC4 agonist inactive and TRPC6 inhibitor inactive.
`c1ccc(COc2ccc3nocc3c2)cc1` gave TRPC6 act inactive, TRPC4 PAM inactive, TRPC4 inh inactive, TRPC4 agonist inactive and TRPC6 inhibitor inactive.
Screening CNC(=O)/C(=C\c1ccc([N+](=O)[O-])cc1)NC(C)=O returned TRPC6 act inactive, TRPC4 PAM inactive, TRPC4 inh inactive, TRPC4 agonist inactive and TRPC6 inhibitor inactive.
O=C(c1ccccc1)N(c1ccccc1)C1C=CS(=O)(=O)C1 (stereo unspecified) was read as TRPC6 act inactive, TRPC4 PAM inactive, TRPC4 inh inactive, TRPC4 agonist inactive, TRPC6 inhibitor -6.3, HEK293 MPD ctr-2 inactive, HEK293 MPD ctr 2-2 inactive, TRPC4 ctr mod inactive, TRPC4/MOR inh 2 inactive, TRPC6 inh conf inactive and TRPC6 act conf inactive.
Screening Nc1ccc2c(c1)N=[N+]([O-])c1cc(N)ccc1C2 returned TRPC6 act inactive, TRPC4 PAM inactive, TRPC4 inh inactive, TRPC4 agonist inactive and TRPC6 inhibitor inactive.
For Cc1ccc(C(=O)c2ccc(C)cc2)cc1 the results were TRPC6 act inactive, TRPC4 PAM inactive, TRPC4 inh inactive, TRPC4 agonist inactive and TRPC6 inhibitor inactive.
Screening OCCCCCN=c1cc(-c2ccccc2)oc2ccc(Cl)cc12 returned TRPC6 act inactive, TRPC4 PAM inactive, TRPC4 inh inactive, TRPC4 agonist inactive, TRPC6 inhibitor -8, TRPC4 spec 2 57%, TRPC4 spec -26%, HEK293 MPD ctr 2-1 31%, HEK293 MPD ctr-1 -432%, TRPC6 inh conf 74% and TRPC6 act conf inactive.
COC(=O)N1CCN(c2ccc(Cl)c(Cl)c2)CC1 was read as TRPC6 act inactive, TRPC4 PAM inactive, TRPC4 inh inactive, TRPC4 agonist inactive, TRPC6 inhibitor -6.28, HEK293 MPD ctr-2 inactive, HEK293 MPD ctr 2-2 inactive, TRPC4 ctr mod 8.0%, TRPC4/MOR inh 2 37.0%, TRPC6 inh conf inactive and TRPC6 act conf inactive.

Screening data from PubChem BioAssay.
